pIC50: −log10 of the molar value.
What was measured:
[1] = tested on: AMML; experiment: Compound was tested for the inhibition of AMML (acute myelomonocytic leukemia); assay type: functional, cell-based; details: Homo sapiens
Summary of the method: (§1)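 Human leukemia and solid tumor cells in culture were exposed to compound for 48 h. Viability was scored by trypan blue dye exclusion. IC50 (50% inhibition) was estimated from response curves of three separate experiments.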

[2] = tested on: CML/BC; experiment: Compound was tested for the inhibition of CML/BC(chronic myeloid leukemia, blast crisis); assay type: functional, cell-based; details: Homo sapiens; summary of the method: as §1
[3] = tested on: Glioblastoma cell line; experiment: Compound was tested for the inhibition of glioblastoma; assay type: functional, cell-based; details: Homo sapiens; summary of the method: as §1
[4] = tested on: HL-60; experiment: Compound was tested for the inhibition of human HL60 Leukemia; assay type: functional, cell-based; summary of the method: as §1
[5] = tested on: L1210; experiment: Antitumor activity was determined against the ip implanted L1210 leukemia in mice by percent median survival rate (treated/control) at 300 mg/kg (treatment of 1qd schedule) dosage; 9.5/8.0; assay type: functional, Mus musculus; details: route intraperitoneal
Summary of the method: (§2)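 DBA/2J mice, 23-28 g, in groups of 6, were inoculated ip with 1×10^6 L1210 cells on day 0. Dosing was ip starting 24 h later on the stated daily schedules. Conjugates were given as sonicated solutions and reference prodrugs as suspensions in 0.9% NaCl with 0.5% Tween-80. Mice were observed daily until death or 45 days. Median survival T/C was calculated from survivors per NCI protocols.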

[6] = tested on: L1210; experiment: Antitumor activity was determined against the ip implanted L1210 leukemia in mice by range in survival days at 300 mg/kg (treatment of 1qd schedule) dosage; Range is 9-10; assay type: functional, Mus musculus; details: route intraperitoneal; summary of the method: as §2
[7] = tested on: L1210; experiment: Antitumor activity was determined against the ip implanted L1210 leukemia in mice by range in survival days at 80 mg/kg (treatment of 1-5qd schedule) dosage; Range is 17-18; assay type: functional, Mus musculus; details: route intraperitoneal; summary of the method: as §2
[8] = tested on: L1210; experiment: Antitumor activity against the ip implanted L1210 leukemia in mice expressed as optimal dose (1-5qd treatment schedule) required to produce greatest increase in life span was determined; assay type: functional, Mus musculus
Summary of the method: (§3)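 DBA/2J mice, groups of 6 (23-28 g), were inoculated ip with 1 × 10^6 L1210 cells on day 0. Dosing was ip from 24 h, in 0.9% NaCl with 0.5% Tween-80 (sonicated solution or suspension). Mice were observed daily until death or day 45. Median survival T/C followed NCI protocols, and ILS = (T/C − 1) × 100. Active range means doses giving ILS ≥25%; optimal dose means greatest ILS.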

[9] = tested on: L1210; experiment: Antitumor activity against the ip implanted L1210 leukemia in mice expressed as optimal dose (1 qd treatment schedule) required to produce greatest increase in life span was determined; assay type: functional, Mus musculus; summary of the method: as §3
[10] = tested on: L1210; experiment: Antitumor activity was determined against the ip implanted L1210 leukemia in mice by change in […] at 80 mg/kg (treatment of 1-5qd schedule) dosage; assay type: functional, Mus musculus; details: route intraperitoneal
Summary of the method: (§4)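 DBA/2J mice, 6 per group (wt 23-28 g), inoculated ip with 1×10^6 L1210 cells on day 0. Treatment was given ip in 0.9% NaCl with 0.5% Tween-80, starting 24 h later. Weight change was taken on day 8. Mice were observed daily until death or 45 days. Median survival T/C and %ILS = (T/C − 1) × 100 came from survivors per NCI protocols, and 45-day survivors were counted.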

[11] = tested on: L1210; experiment: Antitumor activity was determined against the ip implanted L1210 leukemia in mice by change in […] at 300 mg/kg (treatment of 1qd schedule) dosage; assay type: functional, Mus musculus; details: route intraperitoneal; summary of the method: as §4
[12] = tested on: L1210; experiment: Antitumor activity was determined against the ip implanted L1210 leukemia in mice by 45-day survivors in mice at 300 mg/kg (treatment of 1qd schedule) dosage; assay type: functional, Mus musculus; details: route intraperitoneal
Summary of the method: (§5)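 DBA/2J mice in groups of 6 (wt 23-28 g) were inoculated ip with 1×10^6 L1210 cells on day 0. Dosing was ip from 24 h, in 0.9% NaCl with 0.5% Tween-80 (conjugates sonicated), across a range of doses. Mice were observed daily until death or 45 days. Median T/C was computed from survivors per NCI protocols, and ILS = (T/C − 1)×100.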

[13] = tested on: L1210; experiment: Antitumor activity was determined against the ip implanted L1210 leukemia in mice by 45-day survivors in mice at 80 mg/kg (treatment of 1-5qd schedule) dosage; assay type: functional, Mus musculus; details: route intraperitoneal; summary of the method: as §5
[14] = tested on: L1210; experiment: Antitumor activity was determined against the ip implanted L1210 leukemia in mice by percent increase in life span at 80 mg/kg (treatment of 1-5qd schedule) dosage; assay type: functional, Mus musculus; details: route intraperitoneal; summary of the method: as §5
[15] = tested on: L1210; experiment: Antitumor activity was determined against the ip implanted L1210 leukemia in mice by percent median survival rate (treated/control) at 80 mg/kg (treatment of 1-5qd schedule) dosage; 18.0/7.0; assay type: functional, Mus musculus; details: route intraperitoneal; summary of the method: as §2
[16] = tested on: L1210; experiment: Antitumor activity was determined against the ip implanted L1210 leukemia in mice by percent increase in life span at 300 mg/kg (treatment of 1qd schedule) dosage; assay type: functional, Mus musculus; details: route intraperitoneal; summary of the method: as §5
[17] = tested on: NSCLC; experiment: Compound was tested for the inhibition of non- small cell lung cancer; assay type: functional, cell-based; details: Homo sapiens; summary of the method: as §1
[18] = tested on: P388; experiment: Antitumor activity was determined against the ip implanted P388 leukemia in mice by percent increase in life span at 60 mg/kg (1-5qd treatment schedule) dosage; assay type: functional, Mus musculus; details: route intraperitoneal
Summary of the method: (§6)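 DBA/2J mice, 23-33 g, in groups of 6, were inoculated ip with 1×10^6 P388 cells on day 0. Dosing was ip from 24 h on the stated schedules, in 0.9% NaCl with 0.5% Tween-80 (sonicated solution or suspension). Survival was followed daily until death or 45 days. Median T/C was calculated from survivors per NCI protocols, with ILS = (T/C − 1) × 100.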

[19] = tested on: P388; experiment: Antitumor activity was determined against the ip implanted P388 leukemia in mice by percent median survival rate (treated/control) at 300 mg/kg (1 qd treatment schedule) dosage; 12.5/11.0; assay type: functional, Mus musculus; details: route intraperitoneal
[20] = tested on: P388; experiment: Antitumor activity was determined against the ip implanted P388 leukemia in mice by 45-day survivors in mice at 300 mg/kg (1 qd treatment schedule) dosage; assay type: functional, Mus musculus; details: route intraperitoneal; summary of the method: as §6
[21] = tested on: P388; experiment: Antitumor activity was determined against the ip implanted P388 leukemia in mice by 45-day survivors in mice at 60 mg/kg (1-5qd treatment schedule) dosage; assay type: functional, Mus musculus; details: route intraperitoneal; summary of the method: as §6
[22] = tested on: P388; experiment: Antitumor activity was determined against the ip implanted P388 leukemia in mice by percent median survival rate (treated/control) at 60 mg/kg (1-5qd treatment schedule) dosage; 21.0/12.0; assay type: functional, Mus musculus; details: route intraperitoneal
[23] = tested on: P388; experiment: Antitumor activity against ip implanted P388 leukemia in mice expressed as active dose range (1-5qd treatment schedule) required to produce increase in life span by >25% was determined; Range is 60-80; assay type: functional, Mus musculus
Summary of the method: (§7)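 P388 leukemia: 1 × 10^6 cells were given ip on day 0 to DBA/2J mice, groups of 6 (23-33 g). Treatment was ip from 24 h after inoculation, vehicle 0.9% NaCl with 0.5% Tween-80. Mice were observed daily until death or 45 days. Median survival T/C was calculated from survivors per NCI protocols, and ILS = (T/C − 1) × 100. Active range means doses giving ILS ≥25%; optimal dose means greatest ILS.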

[24] = tested on: P388; experiment: Antitumor activity was determined against the ip implanted P388 leukemia in mice by range in survival days at 60 mg/kg (1-5qd treatment schedule) dosage; Range is 18-21; assay type: functional, Mus musculus; details: route intraperitoneal
[25] = tested on: P388; experiment: Antitumor activity was determined against the ip implanted P388 leukemia in mice by change in […] at 300 mg/kg (1 qd treatment schedule) dosage; assay type: functional, Mus musculus; details: route intraperitoneal
Summary of the method: (§8)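 P388 leukemia, 1×10^6 cells implanted ip on day 0 into DBA/2J mice, groups of 6 (wt 23-33 g). Dosing ip started 24 h post-inoculation, vehicle 0.9% NaCl containing 0.5% Tween-80. Animals were observed daily until death or 45 days. Outputs were weight change, median survival T/C from survivors per NCI protocols, and %ILS = (T/C − 1) × 100.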

[26] = tested on: P388; experiment: Antitumor activity was determined against the ip implanted P388 leukemia in mice by change in […] at 60 mg/kg (1-5qd treatment schedule) dosage; assay type: functional, Mus musculus; details: route intraperitoneal; summary of the method: as §8
[27] = tested on: P388; experiment: Antitumor activity was determined against the ip implanted P388 leukemia in mice by range in survival days at 300 mg/kg (1 qd treatment schedule) dosage; Range is 3-18; assay type: functional, Mus musculus; details: route intraperitoneal
[28] = tested on: P388; experiment: Antitumor activity was determined against the ip implanted P388 leukemia in mice by percent increase in life span at 300 mg/kg (1 qd treatment schedule) dosage; assay type: functional, Mus musculus; details: route intraperitoneal; summary of the method: as §6
[29] = tested on: P388; experiment: Antitumor activity against the ip implanted P388 leukemia in mice expressed as optimal dose (1-5qd treatment schedule) required to produce greatest increase in life span was determined; assay type: functional, Mus musculus; design: unit: mg/kg; summary of the method: as §7
[30] = tested on: P388; experiment: Antitumor activity against the ip implanted P388 leukemia in mice expressed as optimal dose (1 qd treatment schedule) required to produce greatest increase in life span was determined; assay type: functional, Mus musculus; summary of the method: as §7
[31] = tested on: Small cell lung cancer cell line; experiment: Compound was tested for the inhibition of small cell lung cancer; assay type: functional, cell-based; details: Homo sapiens; summary of the method: as §1
[32] = tested on: L1210; experiment: Antitumor activity against ip implanted L1210 leukemia in mice expressed as active dose range (1-5qd treatment schedule) required to produce increase in life span by >25% was determined; Range is 10-120
[33] = tested on: L1210; experiment: Antitumor activity was determined against the ip implanted L1210 leukemia in mice by range in survival days at 5 mg/kg (treatment of 1-5qd schedule) dosage; Range is 8-9; assay type: functional, Mus musculus; details: route intraperitoneal; summary of the method: as §2
[34] = tested on: L1210; experiment: Antitumor activity was determined against the ip implanted L1210 leukemia in mice by 45-day survivors in mice at 5 mg/kg (treatment of 1-5qd schedule) dosage; assay type: functional, Mus musculus; details: route intraperitoneal; summary of the method: as §5
[35] = tested on: L1210; experiment: Antitumor activity was determined against the ip implanted L1210 leukemia in mice by percent increase in life span at 5 mg/kg (treatment of 1-5qd schedule) dosage; assay type: functional, Mus musculus; details: route intraperitoneal; summary of the method: as §5
[36] = tested on: L1210; experiment: Antitumor activity was determined against the ip implanted L1210 leukemia in mice by percent median survival rate (treated/control) at 5 mg/kg (treatment of 1-5qd schedule) dosage; 9.0/8.0; assay type: functional, Mus musculus; details: route intraperitoneal; summary of the method: as §2

Compound `CCCCCCCCCCCCCCCCCCOCC(COP(=O)(O)OP(=O)(O)OC[C@H]1O[C@@H](n2ccc(N)nc2=O)[C@@H](O)[C@@H]1O)OC` (mixture of isomers) has a pIC50 [1] of 5.64, a pIC50 [2] of 5.92 and a pIC50 [3] of 4.33. For the same compound, the pIC50 [4] was 4.89, the median survival time [5] was 9.5 days and the Range [6] was 9. For the same compound, the Range [7] was 17, the Optimal dose [8] was 80 mg and the Optimal dose [9] was 300 mg/kg/day. For the same compound, the Weight change [10] was -1.53 g mouse-1, the Weight change [11] was 2.58 g mouse-1 and the Survivors [12] was 0. For the same compound, the Survivors [13] was 0, the ILS [14] was 157 and the T/C [15] was 18%. It also gave an ILS [16] of 12, a pIC50 [17] of 4.42 and an ILS [18] of 75. For the same compound, the T/C [19] was 12.5%, the Survivors [20] was 0 and the Survivors [21] was 0. The T/C [22] was 21%, the Active dose range [23] was 60 mg/kg/day and the Range [24] was 18. For the same compound, the Weight change [25] was 0.38 g mouse-1, the Weight change [26] was 0.04 g mouse-1 and the Range [27] was 3. It also gave an ILS [28] of 14, an Optimal dose [29] of 60 mg and an Optimal dose [30] of 300 mg. For the same compound, the pIC50 [31] was under 4.00 and the Active dose range [32] was 10 mg/kg/day.
With `CCCCCCCCCCCCCCCCCCOC[C@H](COP(=O)([O-])OCC[N+](C)(C)C)OC` [(R)-EDELFOSINE] the pIC50 [1] was 5.48, the pIC50 [2] was 5.82 and the pIC50 [3] was 4.70. For the same compound, the pIC50 [4] was 5.60, the Range [33] was 8 and the Optimal dose [8] was 5 mg/kg/day. The Survivors [34] was 0, the ILS [35] was 13 and the T/C [36] was 9%. For the same compound, the pIC50 [17] was 4.68 and the pIC50 [31] was 4.62.

— ChEMBL document CHEMBL1123247, “Nucleoside conjugates. 7. Synthesis and antitumor activity of 1-beta-D-arabinofuranosylcytosine conjugates of ether lipids” (J Med Chem, 1986)
